Measured values taken from ChEMBL document CHEMBL1833840, “RGD mimetics containing phthalimidine fragment as novel ligands of fibrinogen receptor” (Bioorg Med Chem Lett, 2011).

Assays:
[1] = system: Platelet; assay: Inhibition of ADP-induced platelet aggregation in human platelet rich plasma by Borns method; type: functional
How it was run: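 Human platelet-rich plasma stimulated with ADP, with aggregation followed by Born's method.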

[2] = biological target: Integrin alpha-IIb/beta-3 (Homo sapiens) (UniProt P08514); assay: Displacement of FITC-labeled fibrinogen from alphaIIbbeta3 in human platelets
Integrin alpha-IIb/beta-3 (Homo sapiens), sequence (P08514 whole entry, looked up): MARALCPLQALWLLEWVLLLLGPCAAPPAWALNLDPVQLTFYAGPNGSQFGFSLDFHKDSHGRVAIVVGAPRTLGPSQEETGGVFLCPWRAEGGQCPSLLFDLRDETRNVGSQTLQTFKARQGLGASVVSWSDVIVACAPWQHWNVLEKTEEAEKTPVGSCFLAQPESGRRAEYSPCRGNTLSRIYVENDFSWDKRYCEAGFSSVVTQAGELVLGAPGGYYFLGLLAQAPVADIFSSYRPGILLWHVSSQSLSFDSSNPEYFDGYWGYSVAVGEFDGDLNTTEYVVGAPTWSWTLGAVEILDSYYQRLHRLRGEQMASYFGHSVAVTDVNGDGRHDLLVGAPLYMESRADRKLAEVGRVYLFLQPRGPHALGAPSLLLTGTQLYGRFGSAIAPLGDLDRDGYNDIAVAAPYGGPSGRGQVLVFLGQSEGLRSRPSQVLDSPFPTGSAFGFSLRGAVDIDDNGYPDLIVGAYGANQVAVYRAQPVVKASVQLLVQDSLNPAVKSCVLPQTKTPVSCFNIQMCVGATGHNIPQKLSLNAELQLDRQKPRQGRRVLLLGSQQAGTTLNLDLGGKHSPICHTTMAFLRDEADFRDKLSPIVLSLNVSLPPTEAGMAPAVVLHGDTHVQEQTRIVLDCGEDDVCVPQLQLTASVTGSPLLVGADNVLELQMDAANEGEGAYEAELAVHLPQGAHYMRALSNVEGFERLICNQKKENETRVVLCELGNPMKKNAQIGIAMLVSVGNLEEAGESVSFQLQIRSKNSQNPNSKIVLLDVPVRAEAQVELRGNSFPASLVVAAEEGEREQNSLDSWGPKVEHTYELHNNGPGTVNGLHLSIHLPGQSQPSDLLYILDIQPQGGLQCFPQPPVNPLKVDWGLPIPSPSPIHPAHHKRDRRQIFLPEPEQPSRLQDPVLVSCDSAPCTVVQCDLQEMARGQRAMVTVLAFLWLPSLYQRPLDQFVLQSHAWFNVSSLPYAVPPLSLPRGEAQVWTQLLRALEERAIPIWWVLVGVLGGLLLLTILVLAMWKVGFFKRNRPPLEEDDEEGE

| IC50 [1] [nM] | IC50 [2] [nM] | Structure (SMILES) |
| --- | --- | --- |
| 9600 | 6.8 | O=C(O)CCN1Cc2ccc(NC(=O)c3ccc(C4CCNCC4)cc3)cc2C1=O |
| 410000 |  | O=C(O)CCCN1Cc2ccc(NC(=O)c3ccc(C4CCNCC4)cc3)cc2C1=O |
| 540 |  | O=C(O)CCN1Cc2ccc(NC(=O)c3ccc(N4CCNCC4)cc3)cc2C1=O |
| 1100 | 6.5 | O=C(O)CCN1Cc2ccc(NC(=O)c3ccc4c(c3)CNCC4)cc2C1=O |
| 330000 |  | O=C(O)CCCN1Cc2ccc(NC(=O)c3ccc4c(c3)CNCC4)cc2C1=O |
| 24000 | 270 | O=C(O)CN1Cc2ccc(NC(=O)c3ccc(C4CCNCC4)cc3)cc2C1=O |
| 3740 | 37 | CC(CC(=O)O)N1Cc2ccc(NC(=O)c3ccc(N4CCNCC4)cc3)cc2C1=O (racemic) |

Continued, molecule first:

| Structure (SMILES) | IC50 [1] [nM] | IC50 [2] [nM] |
| --- | --- | --- |
| O=C(O)CN1Cc2ccc(NC(=O)c3ccc4c(c3)CNCC4)cc2C1=O | 120000 | 1200 |
| O=C(O)CCNC(=O)c1ccc2c(c1)C(=O)N(CCC1CCNCC1)C2 | 25 |  |
| Cc1ccc(S(=O)(=O)N[C@@H](CNC(=O)Cc2cn(CCCC3CCNCC3)c3ccccc23)C(=O)O)cc1 | 4500 |  |
| O=C(O)CN1Cc2ccc(NC(=O)CCCC3CCNCC3)cc2C1=O | 66000 |  |
| N=C(N)c1ccc(C(=O)Nc2ccc3c(c2)CCN(CC(=O)O)C3)cc1 | 90 |  |
| O=C(O)CCN1Cc2ccc(NC(=O)CCCC3CCNCC3)cc2C1=O | 5900 | 5.5 |
| CC(CC(=O)O)N1Cc2ccc(NC(=O)CCCC3CCNCC3)cc2C1=O (racemic) | 5400 | 350 |
| CC(CC(=O)O)N1Cc2ccc(NC(=O)c3ccc(C4CCNCC4)cc3)cc2C1=O (racemic) | 6200 |  |
| O=C(O)CCNC(=O)CCNC(=O)c1ccc2c(c1)CNCC2 | 1100 | 22 |
| O=C(O)CCCN1Cc2ccc(NC(=O)CCCC3CCNCC3)cc2C1=O | 51000 |  |
| CC(CC(=O)O)N1Cc2ccc(NC(=O)c3ccc4c(c3)CNCC4)cc2C1=O (racemic) | 86 | 6.5 |
